From ChEMBL document CHEMBL1145949, “Constrained derivatives of stylostatin 1. 1. Synthesis and biological evaluation as potential anticancer agents” (2003)

How the values were obtained:
[1] = Growth inhibition effect against ovarian tumor SK-BR-3 cells; type: functional, Homo sapiens
In short: (§1)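 SRB colorimetric growth assay. Cells seeded at 5 × 10^3 per well in RPMI, attached 18 h in drug-free medium, then sample added (dissolved in DMSO/H₂O 3:7) for 48-72 h. Fixed with cold 50% TCA, 60 min, 4 °C; stained with 0.4% SRB in 1% acetic acid, 10 min RT; bound dye solubilized in Tris, OD 490 nm. GI50 from 100 × [(T − T0)/(C − T0)] = 50.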

[2] = Growth inhibition effect against prostate tumor DU-145 cells; type: functional, Homo sapiens; in short: as §1
[3] = Growth inhibition effect against prostate tumor IGROV cells; type: functional, Homo sapiens; in short: as §1
[4] = Growth inhibition effect against melanoma MEL-28 cells; type: functional, Homo sapiens; in short: as §1
[5] = Growth inhibition effect against NSCL A-549 cells; type: functional, Homo sapiens; in short: as §1
[6] = Growth inhibition effect against ovarian tumor IGROV-ET cells; type: functional, Homo sapiens; in short: as §1
K562 = experiment: Growth inhibition effect against leukemia […] cells; type: functional, Homo sapiens; in short: as §1
[7] = Growth inhibition effect against prostate tumor LN-caP cells; type: functional, Homo sapiens; in short: as §1
[8] = Growth inhibition effect against colon LOVO-DOX cells; type: functional, Homo sapiens; in short: as §1
[9] = Growth inhibition effect against pancreas PANC-1 cells; type: functional, Homo sapiens; in short: as §1
[10] = Growth inhibition effect against prostate tumor SKOV-3 cells; type: functional, Homo sapiens, SK-OV-3; in short: as §1
[11] = Growth inhibition effect against […] HT-29 cells; type: functional, Homo sapiens; in short: as §1
[12] = Growth inhibition effect against colon LOVO cells; type: functional, Homo sapiens; in short: as §1

| Compound | GI50 [2] | GI50 [10] | GI50 [12] | GI50 ([1]; Homo sapiens, SK-BR-3) | GI50 ([3]; Homo sapiens, IGROV) | GI50 ([4]; Homo sapiens, SK-MEL-28) | GI50 ([5]; Homo sapiens, A549) | GI50 ([6]; Homo sapiens, IGROV-ET) | GI50 (K562; Homo sapiens, K562) | GI50 ([7]; Homo sapiens, LNCaP) | GI50 ([8]; Homo sapiens, LOVO-DOX) | GI50 ([9]; Homo sapiens, PANC-1) | GI50 ([11]; Homo sapiens, HT-29) | other results |
| --- | --- | --- | --- | --- | --- | --- | --- | --- | --- | --- | --- | --- | --- | --- |
| CC[C@H](C)[C@@H]1NC(=O)[C@H](C)NC(=O)[C@H](CC(C)C)NC(=O)[C@H](CO)NC(=O)[C@H](CC(N)=O)NC(=O)[C@H](Cc2ccccc2)NC(=O)[C@@H]2CCCN2C1=O (stereo in doubt; 2) [STYLOSTATIN 1] | 8.44 µM | 3.77 µM | 11.5 µM |  |  |  |  |  |  |  |  |  |  | GI50 [1]: 4.16 µM; GI50 [3]: 3.35 µM; GI50 [4]: 4.64 µM; GI50 [5]: 4.28 µM; GI50 [6]: 4.29 µM; GI50 (K562): 3.42 µM; GI50 [7]: 2.44 µM; GI50 [8]: 8.52 µM; GI50 [9]: 4.97 µM; GI50 [11]: 7.13 µM |
| CC[C@H](C)[C@@H]1NC(=O)[C@H](C)NC(=O)[C@H](CC(C)C)NC(=O)[C@H](CO)NC(=O)[C@H](CC(N)=O)NC(=O)[C@H](Cc2ccccc2)NC(=O)[C@@H]2CCCN2C1=O (stereo in doubt) [STYLOSTATIN 1] | 3.55 µM | 304 µM | 4.55 µM | 4.39 µM | 2.58 µM | 3.06 µM | 3.46 µM | 3.3 µM | 1.94 µM | 2.6 µM | 6.77 µM | 5.03 µM | 6.85 µM |  |
| CC[C@H](C)[C@@H]1NC(=O)[C@H](C)NC(=O)[C@H](CC(C)C)N2C[C@@H](O)[C@@H](O)[C@H](NC(=O)[C@H](CC(N)=O)NC(=O)[C@H](Cc3ccccc3)NC(=O)[C@@H]3CCCN3C1=O)C2=O |  |  |  | 3.86 µM | 3.33 µM | 6.69 µM | 5.2 µM | 4.97 µM | 3.59 µM | 3.49 µM | 8.84 µM | 5.1 µM | 9.31 µM | GI50 ([2]; Homo sapiens, DU-145): 10.6 µM; GI50 ([10]; Homo sapiens, SK-OV-3): 4.99 µM; GI50 ([12]; Homo sapiens, LoVo): 8.83 µM |
